Screens as filed in PubChem BioAssay.
KCNK3 block: human KCNK3 channel inhibition, primary screen. B-score at 10 µM. AID 602410. hit rate 0.84% among 340,000. CHO-KCNK3 thallium flux, FluxOR fluorescence; hits give low values. O14649;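 active = B-score under library mean minus 4 SD, starting fluorescence ratio at most library mean plus 5 SD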;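 also: more negative B-score means stronger inhibition of thallium flux through KCNK3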
Target sequence (O14649 whole entry, looked up): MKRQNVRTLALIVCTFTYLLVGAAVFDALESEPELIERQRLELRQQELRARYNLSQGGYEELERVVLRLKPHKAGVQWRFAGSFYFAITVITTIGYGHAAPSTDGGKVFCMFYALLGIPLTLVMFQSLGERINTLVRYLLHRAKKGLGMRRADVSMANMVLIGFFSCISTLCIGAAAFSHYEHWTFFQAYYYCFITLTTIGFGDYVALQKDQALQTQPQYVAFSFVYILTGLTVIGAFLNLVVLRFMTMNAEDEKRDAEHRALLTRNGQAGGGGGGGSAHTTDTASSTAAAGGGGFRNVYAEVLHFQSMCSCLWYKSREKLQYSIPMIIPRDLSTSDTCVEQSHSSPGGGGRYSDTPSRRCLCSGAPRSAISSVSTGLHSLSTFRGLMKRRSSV
KCNQ1 inh: blocks the human KCNQ1 potassium channel | CHO-K1 KCNQ1, FluxOR thallium flux fluorescence; hits give high values | B-score at 10 µM | hit rate 1.3% among 310,000 | AID 2642;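 active = compounds whose thallium flux B-score, printed positive for inhibition, exceeds three library SD while starting fluorescence stays within three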;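 also: channel opened by potassium depolarization with thallium stimulus after 20 min compound exposure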
KCNQ1 act: potentiates or activates the human KCNQ1 potassium channel; B-score at 10 µM; P51787; CHO-K1 KCNQ1, thallium flux FluxOR fluorescence; hits give high values; hit rate 0.35% among 310,000; AID 2648;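 active = fluorescence ratio B-score, a plate-corrected score, at least three library SD, with initial intensity B-score within 5 SD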
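System: CHO-K1 cells stably expressing KCNQ1 / Medium: assay buffer for compound exposure, DMSO matched across wells / Reagent: thallium- and potassium-containing depolarizing buffer / Compound: one concentration, matched DMSO / Incubation: 20 min compound pretreatment at room temperature / Measured by: kinetic FluxOR fluorescence, 10 s baseline plus 110 s post-stimulus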
KCNK9 inh: blocks the human KCNK9 two-pore domain potassium channel | Q9NPC2 | HEK293 KCNK9, FluxOR thallium flux fluorescence; hits give low values | B-score at 10 µM | hit rate 1.2% among 310,000 | AID 488922;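 active = ratio B-score over 3 SD below the library mean, with starting fluorescence within 5 SD of its mean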;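 also: negative B-score means less thallium flux so channel inhibition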
Kir21 block: Kir2.1 (mouse) channel inhibition; P35561; HEK293-Kir2.1, FluxOR thallium flux fluorescence; hits give low values; B-score at 10 µM; hit rate 0.85% among 310,000; AID 1672;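 active = fluorescence ratio B-score at or below minus 3 SD of library scores, with starting-brightness B-score within 2 SD, cut at about -4.2 in these data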;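 also: channel flux triggered by added potassium and thallium sulfate stimulus; B-score of peak minus minimum fluorescence over baseline after thallium stimulus; more negative B-score means stronger Kir2.1 block with less thallium influx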
hERG protect: compounds protecting human hERG from proarrhythmic drug block | CHO-hERG, FluxOR thallium flux, dofetilide IC70 present | activation (rescue from dofetilide block), less the hit threshold, % at 10 µM | hit rate 0.51% among 310,000 | AID 1511;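 active = activation above the mean of controls blocked by dofetilide plus 5 SD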;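 also: thallium influx through hERG after potassium depolarization seen as dye fluorescence rise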
KCNK9 inh conf: human KCNK9 inhibitor confirmation. hit rate 43% among 4,900. shares compounds with KCNK9 inh. HEK293 KCNK9 cells, FluxOR thallium flux fluorescence. inhibition, % at 10 µM. AID 492992;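 active = thallium signal inhibited by more than 5 SD of the compound-free buffer control wells, on both duplicate plates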
Kir2-1 spec: mouse Kir2.1 off-target activity of KCNK9 modulators; inhibition, % at 10 µM; shares compounds with KCNK9 inh; Kir2.1 cells, FluxOR thallium flux fluorescence; AID 492993; hit rate 4% among 4,900;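 active = thallium signal drop more than 5 SD beyond the mean of the no-compound control wells, seen in both duplicate plates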;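 also: signal is fluorescence rise after thallium addition divided by baseline fluorescence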
HEK293 Tl ctr: second check of KCNK9 modulator effects in non-induced HEK293 cells; inhibition, % at 10 µM; FluxOR thallium flux; hit rate 40% among 4,900; shares compounds with KCNK9 inh;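 active = thallium signal drop beyond 5 SD of the untreated control mean, on both duplicate plates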
Numbers stand for hits. Most compounds without a hit are left out; they make up all but 3.7% or so of the library.

What do the screens show for `COc1ccc(OC)c(Nc2nc(C3CC3)nc3c2nnn3Cc2ccccc2)c1`?
KCNK3 block: inactive; KCNQ1 inh: inactive; KCNQ1 act: inactive; KCNK9 inh: inactive; Kir21 block: inactive; hERG protect: inactive; KCNK9 inh conf: inactive; Kir2-1 spec: inactive; HEK293 Tl ctr: inactive

What do the screens show for `C/C(=N/NS(=O)(=O)c1ccc(C(C)(C)C)cc1)c1ccc2c(c1)OCO2`?
KCNK3 block: inactive; KCNQ1 inh: inactive; KCNQ1 act: inactive; KCNK9 inh: inactive; Kir21 block: inactive; hERG protect: inactive

Results for COc1cccc(-c2ccc(C#N)c(OC(=O)c3c(Cl)cccc3Cl)n2)c1 ?
KCNK3 block: inactive; KCNQ1 inh: inactive; KCNQ1 act: inactive; KCNK9 inh: -10; Kir21 block: inactive; hERG protect: inactive; KCNK9 inh conf: 38%; Kir2-1 spec: inactive; HEK293 Tl ctr: 28%

How did O=C(COc1ccc2c3c(c(=O)oc2c1)CCC3)N[C@@H](CSCc1ccccc1)C(=O)O do in these assays?
KCNK3 block: inactive; KCNQ1 inh: inactive; KCNQ1 act: inactive; KCNK9 inh: inactive; Kir21 block: inactive; hERG protect: inactive

What do the screens show for `Fc1ccc(CSc2nnc(-c3cnccn3)n2Cc2ccco2)cc1`?
KCNK3 block: inactive; KCNQ1 inh: inactive; KCNQ1 act: inactive; KCNK9 inh: inactive; Kir21 block: inactive; hERG protect: inactive

How did COc1ccccc1CN1CCN(Cc2nc(Cc3ccccc3)no2)CC1 do in these assays?
KCNK3 block: inactive; KCNQ1 inh: inactive; KCNQ1 act: inactive; KCNK9 inh: inactive; Kir21 block: inactive; hERG protect: inactive; KCNK9 inh conf: inactive; Kir2-1 spec: inactive; HEK293 Tl ctr: inactive

What do the screens show for `O=C(c1ccc(Br)c(S(=O)(=O)N2CCOCC2)c1)N1CCN(C/C=C/c2ccccc2)CC1`?
KCNK3 block: inactive

Results for CN(Cc1ccc(F)cc1)C(=O)c1cccc(S(=O)(=O)N2CCN(c3ccc(F)cc3)CC2)c1 ?
KCNK3 block: inactive; KCNQ1 inh: inactive; KCNQ1 act: inactive; KCNK9 inh: inactive; Kir21 block: inactive; hERG protect: inactive

Results for O=C1NC(=O)C2(CCCCC2)N1 ?
KCNK3 block: inactive

What do the screens show for `C=C(C(=O)c1ccccc1)C(c1ccccc1)C(C)C(=O)c1ccccc1` (stereo not drawn)?
KCNK3 block: inactive; KCNQ1 inh: inactive; KCNQ1 act: inactive; KCNK9 inh: -12; Kir21 block: -4.4; hERG protect: inactive; KCNK9 inh conf: 73%; Kir2-1 spec: inactive; HEK293 Tl ctr: 44%

What do the screens show for `CCCCC(=NCCc1c(C)[nH]c2ccccc12)C1=C(O)CC(c2ccccc2)CC1=O` (stereo not drawn)?
KCNK3 block: inactive; KCNQ1 inh: inactive; KCNQ1 act: inactive; KCNK9 inh: inactive; Kir21 block: inactive; hERG protect: inactive; KCNK9 inh conf: inactive; Kir2-1 spec: inactive; HEK293 Tl ctr: inactive

Results for COc1ccccc1CNC(c1ccccc1)c1ccccc1 ?
KCNK3 block: inactive; KCNQ1 inh: inactive; KCNQ1 act: inactive; KCNK9 inh: inactive; Kir21 block: inactive; hERG protect: inactive

How did O=C(COc1ccc(Cl)cc1Br)NCC(c1ccco1)N1CCCC1 (stereo not drawn) do in these assays?
KCNK3 block: inactive

Results for CC(C)(C)n1nnnc1C(c1cccc(C#N)c1)N1CCC(Cc2ccccc2)CC1 (stereo not drawn) ?
KCNK3 block: -11; KCNQ1 inh: inactive; KCNQ1 act: inactive; KCNK9 inh: -18; Kir21 block: inactive; hERG protect: inactive; KCNK9 inh conf: 60%; Kir2-1 spec: inactive; HEK293 Tl ctr: 34%

How did CCN(CC(=O)Nc1ccc(NC(C)=O)cc1)C(=O)c1ccc(N(C)S(=O)(=O)c2ccc(C)cc2)cc1 do in these assays?
KCNK3 block: inactive
